From ChEMBL document CHEMBL1145389, “Total synthesis and biological evaluation of C16 analogs of (-)-dictyostatin” (2007)

What was measured:
1A9/ptx-22 = experiment: Growth inhibition of beta tubulin A364T mutant expressing human 1A9/Ptx22 cells after 72 hrs; assay type: functional; conditions: 1A9/ptx-22, 72 h
Outline: (§1)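 GI50 determined after 72 h continuous exposure to test agent in ovarian carcinoma 1A9 cells and in paclitaxel-resistant 1A9 clones carrying mutant β-tubulin (Ptx10, βPhe270→Val; Ptx22, βAla364→Thr).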

Bos taurus [1] = species: Bos taurus; experiment: Displacement of [3H]paclitaxel from bovine brain tubulin at 4 uM
Outline: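 Competition at 37 °C: 4 µM test agent against 2 µM [³H]paclitaxel for binding to microtubules assembled from 2 µM bovine brain tubulin with 20 µM dideoxyGTP; reported as percent competition.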

HeLa = experiment: Increase in cellular tubulin polymer mass in HeLa cells assessed as minimum detectable effective concentration after 21 hrs; assay type: functional, Homo sapiens
Outline: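 HeLa cells exposed continuously for 21 h; lowest concentration producing a detectable rise in cellular tubulin polymer mass recorded as MDEC.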

Bos taurus [2] = species: Bos taurus; experiment: Induction of bovine brain tubulin polymerization at 10 uM relative to paclitaxel
1A9 = experiment: Growth inhibition of human 1A9 cells after 72 hrs; assay type: functional; conditions: 1A9, 72 h; outline: as §1
1A9/ptx-10 = experiment: Growth inhibition of beta tubulin Phe270Val mutant expressing human 1A9/Ptx10 cells after 72 hrs; assay type: functional; conditions: 1A9/ptx-10, 72 h; outline: as §1

C=C/C=C\[C@H](C)[C@@H]1OC(=O)/C=C/C=C/[C@@H](C)[C@@H](O)C[C@H](O)/C=C\[C@H](C)[C@H](O)[C@@H](C)/C=C\CC[C@@H](O)[C@@H]1C gave a GI50 (1A9/ptx-22) of 847 nM, an Activity (Bos taurus [1]) of 5% and an Activity (HeLa) of 647 nM. It also gave a % tubulin polymerization (Bos taurus [2]) of 10%, a GI50 (1A9) of 210 nM and a GI50 (1A9/ptx-10) of 23700 nM.
C=C/C=C\[C@H](C)[C@H](OC(N)=O)[C@@H](C)[C@H](O)[C@@H](C)C/C(C)=C\[C@H](C)[C@@H](O)[C@@H](C)/C=C\[C@@H](O)C[C@@H]1OC(=O)[C@H](C)[C@@H](O)[C@H]1C [DISERMOLIDE] was tested, and the GI50 (1A9/ptx-22) was 7 nM, the Activity (Bos taurus [1]) was 76% and the Activity (HeLa) was 65 nM. The % tubulin polymerization (Bos taurus [2]) was 148%, the GI50 (1A9) was 1.7 nM and the GI50 (1A9/ptx-10) was 6.2 nM.
C=C/C=C\[C@H](C)[C@@H]1OC(=O)/C=C\C=C\[C@@H](C)[C@@H](O)C[C@@H](O)/C=C\[C@H](C)[C@H](O)[C@@H](C)/C=C\CC[C@@H](O)[C@@H]1C was tested, and the GI50 (1A9/ptx-22) was 4600 nM, the Activity (Bos taurus [1]) was 11% and the Activity (HeLa) was greater than 5000 nM. For the same molecule, the % tubulin polymerization (Bos taurus [2]) was 1%, the GI50 (1A9) was 4260 nM and the GI50 (1A9/ptx-10) was 19300 nM.
Molecule C=C/C=C\[C@H](C)[C@H](O)[C@H](C)[C@@H]1CC/C=C\[C@H](C)[C@@H](O)[C@@H](C)/C=C\[C@H](O)C[C@H](O)[C@H](C)/C=C\C=C\C(=O)O1 has a GI50 (1A9/ptx-22) greater than 50000 nM, an Activity (Bos taurus [1]) of 7% and an Activity (HeLa) greater than 5000 nM. For the same molecule, the % tubulin polymerization (Bos taurus [2]) was 6%, the GI50 (1A9) was greater than 50000 nM and the GI50 (1A9/ptx-10) was 32700 nM.
C=C/C=C\[C@H](C)[C@H](O)[C@@H](C)[C@H]1CC[C@@H](C)C[C@H](C)[C@@H](O)[C@@H](C)/C=C\[C@@H](O)C[C@H](O)[C@H](C)/C=C/C=C\C(=O)O1 gave a GI50 (1A9/ptx-22) of 53800 nM, an Activity (Bos taurus [1]) of 4% and an Activity (HeLa) greater than 5000 nM. It also gave a % tubulin polymerization (Bos taurus [2]) of 3%, a GI50 (1A9) of 7800 nM and a GI50 (1A9/ptx-10) of 44200 nM.
Molecule C=C/C=C\[C@H](C)[C@@H]1OC(=O)/C=C\C=C\[C@@H](C)[C@@H](O)C[C@H](O)/C=C\[C@H](C)[C@H](O)[C@@H](C)/C=C\CC[C@@H](O)[C@@H]1C has a GI50 (1A9/ptx-22) of 62 nM, an Activity (Bos taurus [1]) of 38% and an Activity (HeLa) of 11 nM. The % tubulin polymerization (Bos taurus [2]) was 107%, the GI50 (1A9) was 8.3 nM and the GI50 (1A9/ptx-10) was 942 nM.
C=C/C=C\[C@H](C)[C@@H]1OC(=O)/C=C\C=C\[C@@H](C)[C@@H](O)C[C@H](O)/C=C\[C@H](C)[C@H](O)[C@@H](C)C[C@@H](C)CC[C@@H](O)[C@@H]1C [DICTYOSTATIN] gave a GI50 (1A9/ptx-22) of 1.3 nM, an Activity (Bos taurus [1]) of 75% and an Activity (HeLa) of 5.4 nM. The GI50 (1A9) was 0.69 nM and the GI50 (1A9/ptx-10) was 3.2 nM.
In the case of CC(=O)O[C@H]1C(=O)[C@@]2(C)[C@H]([C@H](OC(=O)c3ccccc3)[C@]3(O)C[C@H](OC(=O)[C@H](O)[C@@H](NC(=O)c4ccccc4)c4ccccc4)C(C)=C1C3(C)C)[C@]1(OC(C)=O)CO[C@@H]1C[C@@H]2O [PACLITAXEL], the GI50 (1A9/ptx-22) is reported as 51 nM, the Activity (HeLa) is reported as 5.2 nM and the % tubulin polymerization (Bos taurus [2]) is reported as 100%. It also gave a GI50 (1A9) of 0.71 nM and a GI50 (1A9/ptx-10) of 64 nM.
Molecule C=C/C=C\[C@H](C)[C@H](OC(N)=O)[C@@H](C)[C@H](O)[C@@H](C)C/C=C\[C@H](C)[C@@H](O)[C@@H](C)/C=C\[C@@H](O)C[C@@H]1OC(=O)[C@H](C)[C@@H](O)[C@H]1C has a GI50 (1A9/ptx-22) of 30 nM, an Activity (Bos taurus [1]) of 75% and an Activity (HeLa) of 29 nM. For the same molecule, the GI50 (1A9) was 3.7 nM and the GI50 (1A9/ptx-10) was 33 nM.
C=C/C=C\[C@H](C)[C@@H]1OC(=O)/C=C\C=C\[C@@H](C)[C@@H](O)C[C@H](O)/C=C\[C@H](C)[C@H](O)[C@@H](C)CCCC[C@@H](O)[C@@H]1C showed a GI50 (1A9/ptx-22) of 5.6 nM, an Activity (Bos taurus [1]) of 48% and an Activity (HeLa) of 25 nM. It also gave a % tubulin polymerization (Bos taurus [2]) of 91%, a GI50 (1A9) of 0.41 nM and a GI50 (1A9/ptx-10) of 470 nM.
C=C/C=C\[C@H](C)[C@@H]1OC(=O)/C=C\C=C\[C@@H](C)[C@@H](O)C[C@H](O)/C=C\[C@H](C)[C@H](O)[C@@H](C)C[C@H](C)CC[C@@H](O)[C@@H]1C showed a GI50 (1A9/ptx-22) of 543 nM, an Activity (Bos taurus [1]) of 11% and an Activity (HeLa) of 1280 nM. For the same molecule, the % tubulin polymerization (Bos taurus [2]) was 9%, the GI50 (1A9) was 61 nM and the GI50 (1A9/ptx-10) was 862 nM.
